Measurements published in ChEMBL document CHEMBL2062484, “Design of barbiturate-nitrate hybrids that inhibit MMP-9 activity and secretion” (J Med Chem, 2012).
Active and inactive are the calls of the source. No cut-off for these calls is given here.

Columns and labels:
[1] = test system: Caco-2; assay: Inhibition of HGF stimulated human Caco2 cells migration through matrigel membrane at 100 nM by staining based light microscopic analysis; type: functional
In short: (§1)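 Matrigel-coated invasion chamber inserts, 8 μm pore membrane, 0.5 mL of 2 × 10⁵ Caco-2 cells/mL; stimulated with HGF (100 or 500 ng/mL) or PMA (10 μM) with compound (100 nM or 10 μM); 48 h invasion at 37 °C, 5% CO2. Non-invading cells swabbed off, lower-surface cells Diff-Quik stained and counted by light microscopy; normalized to stimulated control; duplicates.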

[2] = Cytotoxicity against human Caco2 cells assessed as cell viability after 24 hrs by MTT assay; type: cell-based; settings: Caco-2 cells
In short: (§2)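 Cells seeded (Caco-2 8 × 10³/well, HT1080 12 × 10⁴/well), grown to 70% confluence, serum-starved 1 h, then exposed to compound at 0.1−200 μM (eight levels) serum-free for 24 h. MTT 0.5 mg/mL for 3 h at 37 °C, formazan dissolved in DMSO, OD 540 nm; viability as % of untreated. CC50 from sigmoidal fits; three experiments, triplicate wells.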

[3] = Cytotoxicity against human HT1080 cells assessed as cell viability after 24 hrs by MTT assay; type: cell-based; settings: HT-1080 cells; in short: as §2
[4] = Cytotoxicity against human Caco2 cells assessed as inhibition of cell viability at 100 uM after 24 hrs by MTT assay; type: cell-based; settings: Caco-2 cells, read-out: INH; in short: as §2
[5] = Cytotoxicity against human HT1080 cells assessed as inhibition of cell viability at 100 uM after 24 hrs by MTT assay; type: cell-based; settings: HT-1080 cells, read-out: INH; in short: as §2
[6] = biological target: 72 kDa type IV collagenase (Homo sapiens, UniProt P08253); assay: Inhibition of p-aminophenylmercuric acetate stimulated human recombinant MMP-2 using (7-methoxycoumarin-4-yl)-acetyl-pro-Leu-Gly-Leu-(3-(2,4-dinitrophenyl)-L-2,3-diaminopropionyl)-Ala-Arg-NH2 as substrate after 45 mins by fluorogenic assay
Sequence of 72 kDa type IV collagenase (P08253 whole entry): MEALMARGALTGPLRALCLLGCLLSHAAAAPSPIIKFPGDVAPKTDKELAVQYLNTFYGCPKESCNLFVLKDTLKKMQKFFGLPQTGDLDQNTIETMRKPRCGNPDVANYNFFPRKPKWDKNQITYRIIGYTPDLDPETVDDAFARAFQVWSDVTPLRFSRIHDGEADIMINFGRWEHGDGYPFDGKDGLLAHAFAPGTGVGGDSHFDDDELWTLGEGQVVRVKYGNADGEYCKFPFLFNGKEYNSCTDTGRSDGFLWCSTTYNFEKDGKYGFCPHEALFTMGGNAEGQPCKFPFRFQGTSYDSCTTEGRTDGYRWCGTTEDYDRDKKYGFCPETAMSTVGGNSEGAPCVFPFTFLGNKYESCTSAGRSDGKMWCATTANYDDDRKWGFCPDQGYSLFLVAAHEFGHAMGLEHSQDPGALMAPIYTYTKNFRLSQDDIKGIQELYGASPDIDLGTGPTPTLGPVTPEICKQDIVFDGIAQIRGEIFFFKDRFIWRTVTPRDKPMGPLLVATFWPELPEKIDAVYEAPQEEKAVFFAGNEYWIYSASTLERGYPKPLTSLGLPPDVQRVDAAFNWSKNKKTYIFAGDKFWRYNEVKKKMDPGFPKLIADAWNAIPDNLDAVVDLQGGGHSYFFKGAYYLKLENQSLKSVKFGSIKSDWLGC

[7] = biological target: Matrix metalloproteinase-9 (Homo sapiens, UniProt P14780); assay: Inhibition of p-aminophenylmercuric acetate stimulated human recombinant MMP-9 using (7-methoxycoumarin-4-yl)-acetyl-pro-Leu-Gly-Leu-(3-(2,4-dinitrophenyl)-L-2,3-diaminopropionyl)-Ala-Arg-NH2 as substrate after 45 mins by fluorogenic assay
Sequence of Matrix metalloproteinase-9 (P14780 whole entry): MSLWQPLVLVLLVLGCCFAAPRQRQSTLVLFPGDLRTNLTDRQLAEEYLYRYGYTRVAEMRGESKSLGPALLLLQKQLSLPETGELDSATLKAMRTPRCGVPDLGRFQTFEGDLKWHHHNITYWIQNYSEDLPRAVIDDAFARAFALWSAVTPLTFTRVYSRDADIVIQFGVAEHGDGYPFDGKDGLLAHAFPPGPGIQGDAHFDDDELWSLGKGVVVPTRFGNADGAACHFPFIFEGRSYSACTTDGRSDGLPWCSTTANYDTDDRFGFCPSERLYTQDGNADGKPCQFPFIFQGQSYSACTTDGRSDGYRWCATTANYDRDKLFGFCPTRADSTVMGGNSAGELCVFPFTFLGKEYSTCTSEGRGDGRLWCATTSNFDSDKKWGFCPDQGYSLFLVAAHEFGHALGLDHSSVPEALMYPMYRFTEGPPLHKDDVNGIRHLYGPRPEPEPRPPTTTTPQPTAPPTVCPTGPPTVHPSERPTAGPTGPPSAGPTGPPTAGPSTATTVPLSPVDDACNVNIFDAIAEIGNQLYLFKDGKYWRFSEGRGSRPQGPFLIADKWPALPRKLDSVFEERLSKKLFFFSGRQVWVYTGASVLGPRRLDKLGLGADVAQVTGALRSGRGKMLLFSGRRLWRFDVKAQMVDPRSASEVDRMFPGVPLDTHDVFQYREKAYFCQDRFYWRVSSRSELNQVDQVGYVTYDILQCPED

[8] = test system: Caco-2; assay: Induction of nitrite release in human Caco2 cells at 200 uM after 24 hrs by Griess assay; type: functional, cell-based
In short: (§3)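 Compounds incubated 24 h with Caco-2 monolayers at 200 or 10 μM (n = 3). Supernatant nitrite read by Griess reaction (sulfanilamide 2% plus N-1-naphthylethylenediamine) at 4 °C, 45 min shaking, A540; nitrate measured after VCl3 reduction. Quantified against sodium nitrite/nitrate standards 3−200 μM; NOx = nitrite + nitrate.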

[9] = test system: Caco-2; assay: Induction of nitrate release in human Caco2 cells at 200 uM after 24 hrs by Griess assay; type: functional, cell-based; in short: as §3
[10] = test system: HT-1080; assay: Inhibition of PMA-stimulated MMP-9 secretion in human HT1080 cells at 100 uM after 24 hrs by gelatin zymography; type: functional; settings: for inhibition at 100 µM: HT-1080, 24 h
In short: (§4)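 HT1080 at ~75% confluence switched to serum-free medium, pretreated 3 h with compound (100 μM; DMSO ≤0.1%), then PMA 10 μM for 24 h at 37 °C. Cleared supernatants loaded at equal protein on 2% gelatin SDS-PAGE, Triton washed, developed 48 h at 37 °C in Tris pH 7.5/CaCl2 buffer, Coomassie stained; gelatinolytic bands quantified by densitometry relative to stimulated control.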

[11] = test system: HT-1080; assay: Inhibition of PMA-stimulated MMP-2 secretion in human HT1080 cells at 100 uM after 24 hrs by gelatin zymography; type: functional, cell-based; in short: as §4
[12] = Cytotoxicity against human Caco2 cells assessed as inhibition of cell viability at 12.5 uM after 24 hrs by MTT assay; type: cell-based; settings: Caco-2 cells, read-out: INH; in short: as §2
[13] = test system: Caco-2; assay: Induction of apoptosis in human Caco2 cells assessed as increase in apoptotic cell population at 10 uM after 24 hrs by Annexin V FITC staining based flow cytometry; settings: caco-2, 24 h
In short: (§5)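 Cells at 80% confluence in T25 flasks treated 24 h serum-free with compound (10 μM); vehicle-only controls. Cells washed in Hepes pH 7.4/NaCl/CaCl2 binding buffer, double-stained with Annexin V-FITC and propidium iodide 15 min at room temperature in dark, read by flow cytometry within 5 min; expressed as % of control fluorescence.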

[14] = test system: Caco-2; assay: Induction of apoptosis in human Caco2 cells assessed as increase in necrotic cell population at 10 uM after 24 hrs by Annexin V FITC staining based flow cytometry; settings: caco-2, 24 h; in short: as §5
[15] = test system: HT-1080; assay: Induction of apoptosis in human HT1080 cells assessed as increase in apoptotic cell population at 10 uM after 24 hrs by Annexin V FITC staining based flow cytometry; settings: ht-1080, 24 h; in short: as §5
[16] = test system: HT-1080; assay: Induction of apoptosis in human HT1080 cells assessed as increase in necrotic cell population at 10 uM after 24 hrs by Annexin V FITC staining based flow cytometry; settings: ht-1080, 24 h; in short: as §5
[17] = test system: Caco-2; assay: Inhibition of IL1beta/TNFalpha-stimulated MMP-9 secretion in human Caco2 cells at 10 uM after 24 hrs by densitometric analysis; type: functional, cell-based
In short: (§6)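 Near-confluent (~75%) Caco-2 switched to serum-free medium, pretreated 30 min with compound (10 μM, DMSO <1%), then TNF-α and IL-1β 10 ng/mL for 24 h at 37 °C. Cleared supernatants normalized by Bradford protein, run on 2% gelatin SDS-PAGE, Triton washed, developed 48 h at 37 °C in Tris pH 7.5/CaCl2 buffer, Coomassie stained; lysis bands quantified by densitometry as % of cytokine-only control.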

[18] = test system: Caco-2; assay: Inhibition of IL1beta/TNFalpha-stimulated MMP-2 secretion in human Caco2 cells at 10 uM after 24 hrs by densitometric analysis; type: functional, cell-based; in short: as §6
[19] = test system: Caco-2; assay: Induction of nitrite release in human Caco2 cells at 10 uM after 24 hrs by Griess assay; type: functional, cell-based; in short: as §3
[20] = test system: Caco-2; assay: Induction of nitrate release in human Caco2 cells at 10 uM after 24 hrs by Griess assay; type: functional, cell-based; in short: as §3
[21] = test system: Caco-2; assay: Inhibition of HGF-stimulated human Caco2 cells invasion at 10 uM by light microscopic analysis; type: functional; in short: as §1
[22] = Cytotoxicity against human Caco2 cells assessed as inhibition of cell viability at 200 uM after 24 hrs by MTT assay; type: cell-based; settings: Caco-2 cells, read-out: INH; in short: as §2
[23] = test system: Caco-2; assay: Inhibition of PMA-stimulated human Caco2 cells migration through matrigel membrane at 10 uM after 48 hrs by light microscopic analysis; type: functional; settings: Caco-2, 48 h; in short: as §1
[24] = Cytotoxicity against human Caco2 cells assessed as inhibition of cell viability at 2.5 uM after 24 hrs by MTT assay; type: cell-based; settings: Caco-2 cells, read-out: INH; in short: as §2

Compound	inhibition at 0.1 µM [1] [%]	CC50 at 24 h [2] [nM]	CC50 at 24 h [3] [nM]	IC50 [6] [nM]	IC50 [7] [nM]	Activity [8]	Activity [9]	inhibition at 100 µM [10] [%]	inhibition [11]	Activity [13]	Activity [14]	Activity [15]	Activity [16]	inhibition [17]	inhibition [18]	also measured
O=C1NC(=O)C(c2ccc(Oc3ccccc3)cc2)(N2CCN(CCO)CC2)C(=O)N1	46.3	> 100000	> 100000	–	–	–	–	–	–	–	–	–	–	–	–	cytotoxicity at 24 h, 100 µM [4]: 25%; cytotoxicity at 24 h, 100 µM [5]: 33%
O=C1NC(=O)C(c2ccc(Oc3ccccc3)cc2)(N2CCCC(CO[N+](=O)[O-])C2)C(=O)N1 (configuration not stated)	40.7	> 12500	8100	179	104	Active	Active	> 80	Active	Non-toxic	Non-toxic	Non-toxic	Non-toxic	Active	inactive	cytotoxicity at 24 h, 12.5 µM [12]: 37%; Activity [19]: inactive; Activity [20]: inactive
CN(CCO[N+](=O)[O-])C1(c2ccc(Oc3ccccc3)cc2)C(=O)NC(=O)NC1=O	44.6	> 100000	48500	53	47.6	Active	Active	–	Active	Non-toxic	Non-toxic	Non-toxic	Non-toxic	Active	inactive	inhibition [10]: Active; cytotoxicity at 24 h, 100 µM [4]: 28%; inhibition [21]: inactive
O=C1NC(=O)C(c2ccc(Oc3ccccc3)cc2)(N2CCC(CCO[N+](=O)[O-])CC2)C(=O)N1	–	> 200000	78700	158	152	Active	Active	–	Active	Non-toxic	Non-toxic	Non-toxic	Non-toxic	Active	inactive	inhibition [10]: Active; cytotoxicity at 24 h, 200 µM [22]: 100%; inhibition at 10 µM [23]: 44.5%
O=C1NC(=O)C(c2ccc(Oc3ccccc3)cc2)(N2CCC(CO)CC2)C(=O)N1	39	47800	66600	66	97	–	–	–	–	–	–	–	–	–	–	–
O=C1NC(=O)C(c2ccc(Oc3ccccc3)cc2)(N2CCCC(CO)C2)C(=O)N1 (configuration not stated)	55.3	33100	46400	15	6.2	–	–	–	–	–	–	–	–	–	–	–
O=C1NC(=O)C(c2ccc(Oc3ccccc3)cc2)(N(CCO)CCO)C(=O)N1	51.2	8200	6800	3.8	26	–	–	–	–	–	–	–	–	–	–	–
O=C1NC(=O)C(c2ccc(Oc3ccccc3)cc2)(N(CCO[N+](=O)[O-])CCO[N+](=O)[O-])C(=O)N1	51.4	> 100000	72000	328	91	Active	Active	> 80	Active	Non-toxic	Non-toxic	Non-toxic	Non-toxic	Active	inactive	cytotoxicity at 24 h, 100 µM [4]: 6%; inhibition at 10 µM [21]: 51%; inhibition at 10 µM [23]: 43.3%
O=C1NC(=O)C(c2ccc(Oc3ccccc3)cc2)(N2CCC(CO[N+](=O)[O-])CC2)C(=O)N1	35.8	> 12500	11800	219	212	Active	Active	> 80	Active	Non-toxic	Non-toxic	Non-toxic	Non-toxic	Active	inactive	cytotoxicity at 24 h, 2.5 µM [24]: 12%; inhibition at 10 µM [23]: 64.9%; Activity [19]: inactive; Activity [20]: inactive
CN(CCO)C1(c2ccc(Oc3ccccc3)cc2)C(=O)NC(=O)NC1=O	34.4	76500	78500	24	145	–	–	–	–	–	–	–	–	–	–	–
O=C1NC(=O)C(c2ccc(Oc3ccccc3)cc2)(N2CCN(CCO[N+](=O)[O-])CC2)C(=O)N1	34.8	26000	12800	149	92	Active	Active	> 80	Active	Non-toxic	Non-toxic	Non-toxic	Non-toxic	Active	inactive	–
O=C1NC(=O)C(c2ccc(Oc3ccccc3)cc2)(N2CCC(CCO)CC2)C(=O)N1	–	25200	30100	10	12	–	–	–	–	–	–	–	–	–	–	–
